Drawing on ChEMBL document CHEMBL1153940, “Anthranilic acid based CCK1 receptor antagonists: blocking the receptor with the same 'words' of the endogenous ligand” (Bioorg Med Chem, 2009), this text covers IC50, Activity and inhibition for 25 compounds.

Each structure is given as a SMILES string.

The target of assay [1] is T1, Cholecystokinin receptor type A (Rattus norvegicus, UniProt P30551).
T1 sequence (P30551 whole entry): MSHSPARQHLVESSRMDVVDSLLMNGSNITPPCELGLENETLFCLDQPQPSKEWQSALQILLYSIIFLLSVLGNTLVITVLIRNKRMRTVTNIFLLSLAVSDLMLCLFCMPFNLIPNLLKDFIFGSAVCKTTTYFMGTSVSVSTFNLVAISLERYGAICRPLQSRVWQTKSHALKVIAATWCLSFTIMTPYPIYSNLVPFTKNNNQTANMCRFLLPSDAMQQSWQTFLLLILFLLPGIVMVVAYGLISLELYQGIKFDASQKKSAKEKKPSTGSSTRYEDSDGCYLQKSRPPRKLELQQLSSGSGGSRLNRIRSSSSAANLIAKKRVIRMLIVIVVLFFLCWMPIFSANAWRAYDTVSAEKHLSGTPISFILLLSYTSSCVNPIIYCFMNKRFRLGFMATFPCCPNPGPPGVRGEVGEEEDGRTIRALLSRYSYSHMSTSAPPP
The assay is described as follows: Displacement of [125I]BH-CCK8 from CCK1 receptor in Sprague-Dawley rat pancreatic acinar cells. A digest of the protocol: (§1)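 Pancreatic acini were obtained by enzymatic digestion from male Sprague Dawley rats fasted 18–24 h with water allowed. Cells were incubated with 25 pM (final) [125I]BH-CCK-8 and competitors at 37 °C for 30 min with shaking. The reaction was stopped with ice-cold Hepes-Ringer (1% BSA, soybean trypsin inhibitor, pH 7.4), then centrifuged 5 min at 12,500g, and pellet radioactivity was measured.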

Assay [2] addresses Gastrin/cholecystokinin type B receptor (Cavia porcellus, UniProt H0VZC5). The assay is described as follows: Displacement of [125I]BH-CCK8 from CCK2 receptor in Hartley guinea pig cerebral cortex.
In assay [3] the test system is Gastrin/cholecystokinin type B receptor (Cavia porcellus). Description: Displacement of [125I]BH-CCK8 from CCK2 receptor in Hartley guinea pig cerebral cortex at 30 uM.
Assay [4] deals with T2, Cholecystokinin receptor type A (Cavia porcellus) (UniProt Q63931).
T2 sequence (whole entry): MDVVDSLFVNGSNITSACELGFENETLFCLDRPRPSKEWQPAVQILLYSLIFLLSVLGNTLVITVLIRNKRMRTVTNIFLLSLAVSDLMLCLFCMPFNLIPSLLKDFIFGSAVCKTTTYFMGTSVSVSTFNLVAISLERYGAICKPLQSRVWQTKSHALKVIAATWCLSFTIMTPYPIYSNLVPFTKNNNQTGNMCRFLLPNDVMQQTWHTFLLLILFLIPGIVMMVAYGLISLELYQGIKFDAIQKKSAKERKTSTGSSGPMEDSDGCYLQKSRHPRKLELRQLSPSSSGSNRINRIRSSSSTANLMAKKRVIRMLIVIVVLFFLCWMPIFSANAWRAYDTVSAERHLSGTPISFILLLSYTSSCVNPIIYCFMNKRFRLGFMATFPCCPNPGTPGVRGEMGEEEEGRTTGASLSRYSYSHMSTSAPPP
Description: Antagonist activity against CCK1 receptor in Hartley guinea pig gallbladder assessed as inhibition of CCK-8- stimulated contraction at 1 uM. In kind it is functional. A digest of the protocol: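 Circular smooth-muscle strips (about 3 × 15 mm) hung in organ baths of Krebs–Henseleit at 32 °C, gassed 95% O2–5% CO2, and equilibrated 60 min with washes every 15 min. Antagonist or vehicle was applied 5 min before a submaximal (70–80%) CCK-8 concentration. Isometric contraction was recorded and activity expressed as percent inhibition of agonist contraction.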

For assay [5], the system named is Gastrin/cholecystokinin type B receptor (Cavia porcellus). The assay is described as follows: Displacement of [125I]BH-CCK8 from CCK2 receptor in Hartley guinea pig cerebral cortex at 10 uM. Background: Displacement assays read how much labelled ligand stays bound in the presence of the test substance.
Assay [6] has as its target T3, Cholecystokinin receptor type A (Rattus norvegicus) (UniProt P30551).
T3 sequence (whole entry): T1 sequence (P30551 whole entry)
Description: Displacement of [125I]BH-CCK8 from CCK1 receptor in Sprague-Dawley rat pancreatic acinar cells at 3 uM. The essentials:
as §1

In assay [7] the target is T3, Cholecystokinin receptor type A (Rattus norvegicus). Description: Displacement of [125I]BH-CCK8 from CCK1 receptor in Sprague-Dawley rat pancreatic acinar cells at 10 uM. The essentials: as §1
For assay [8], the system named is Gastrin/cholecystokinin type B receptor (Cavia porcellus). The assay is described as follows: Displacement of [125I]BH-CCK8 from CCK2 receptor in Hartley guinea pig cerebral cortex at 1 uM.

Sequence of Gastrin/cholecystokinin type B receptor (H0VZC5 1-426): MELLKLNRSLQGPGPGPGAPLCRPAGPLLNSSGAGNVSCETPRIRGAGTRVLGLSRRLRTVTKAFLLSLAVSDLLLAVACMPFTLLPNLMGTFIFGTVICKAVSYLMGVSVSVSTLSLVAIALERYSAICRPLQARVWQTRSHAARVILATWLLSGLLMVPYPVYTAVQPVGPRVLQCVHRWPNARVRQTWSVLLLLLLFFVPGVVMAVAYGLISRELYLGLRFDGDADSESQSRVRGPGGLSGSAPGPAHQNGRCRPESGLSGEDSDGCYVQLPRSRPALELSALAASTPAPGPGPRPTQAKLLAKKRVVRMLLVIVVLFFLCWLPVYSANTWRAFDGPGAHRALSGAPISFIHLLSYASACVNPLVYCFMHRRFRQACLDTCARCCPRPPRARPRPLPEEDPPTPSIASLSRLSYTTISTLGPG

By IC50 is commonly meant the midpoint of a concentration-inhibition curve. A low value points to inhibition by little substance. For `O=C(Nc1ccccc1C(=O)NC(Cc1ccccc1)C(=O)O)c1cc2ccccc2[nH]1` (stereo unspecified), the IC50 in assay [1] turned out to be 197 nM; in assay [2] it was 16.4 µM.

For the compound `CC(C)C[C@@H](NC(=O)c1ccccc1NC(=O)c1cc2ccccc2[nH]1)C(=O)O`, the IC50 came out at 46 nM in assay [1] and 14.7 µM in assay [2].

Take `CSCC[C@H](NC(=O)c1ccccc1NC(=O)c1cc2ccccc2[nH]1)C(=O)O`: the IC50 in assay [1] was 2750 nM. The Activity in assay [3] was found to be 31%.

`CSCC[C@@H](NC(=O)c1ccccc1NC(=O)c1cc2ccccc2[nH]1)C(=O)O`: the values for the IC50 in assay [1] and in assay [2] were 27 nM and 11.4 µM, respectively.

One may read the inhibition as the percentage by which the read-out fell short of the control. On to `CSCCC(NC(=O)c1ccccc1NC(=O)c1cc2ccccc2[nH]1)C(=O)O` (stereo unspecified), for which the inhibition in assay [4] came to 100%. In assay [1], this compound had an IC50 of 52 nM. The Activity in assay [5] was less than 20%.

The compound `O=C(O)CNC(=O)c1ccccc1NC(=O)c1cc2ccccc2[nH]1` gave an IC50 in assay [1] of 5520 nM.

Turning to `CCCCCN(CCCCC)C(=O)C(Cc1ccccc1)NC(=O)c1ccccc1NC(=O)c1cc2ccccc2[nH]1` (stereo unspecified), the Activity in assay [3] and in assay [6] was less than 20% throughout.

Take `O=C(Nc1ccccc1C(=O)NCCc1c[nH]c2ccccc12)c1cc2ccccc2[nH]1`: the Activity in assay [5] and in assay [6] was less than 20% throughout.

Regarding `O=C(Nc1ccccc1C(=O)NCCc1ccccc1)c1cc2ccccc2[nH]1`, the Activity in assay [5] and in assay [6] was less than 20% throughout.

For the compound `O=C(O)CCCNC(=O)c1ccccc1NC(=O)c1cc2ccccc2[nH]1`, the Activity in assay [3] and in assay [6] was less than 20% in each case.

Take `O=C(O)CCNC(=O)c1ccccc1NC(=O)c1cc2ccccc2[nH]1`: the Activity in assay [3] and in assay [6] was less than 20% throughout.

Compound `CC(NC(=O)c1ccccc1NC(=O)c1cc2ccccc2[nH]1)C(=O)O` (racemic) registered an IC50 in assay [1] of 3240 nM. This compound also returned an Activity in assay [5] of less than 20%.

As to `CC(Cc1ccccc1)NC(=O)c1ccccc1NC(=O)c1cc2ccccc2[nH]1` (racemic), in assay [1], the IC50 was determined as 3150 nM. For the same compound, the Activity in assay [5] is less than 20%.

As to `O=C(O)CC(Cc1ccccc1)NC(=O)c1ccccc1NC(=O)c1cc2ccccc2[nH]1` (racemic), in assay [7], the Activity is 25%. In assay [2], this compound returned an IC50 of 16.9 µM.

Compound `O=C(Nc1ccccc1C(=O)NC(Cc1c[nH]c2ccccc12)C(=O)O)c1cc2ccccc2[nH]1` (racemic) gave an IC50 in assay [1] of 445 nM.

On to `O=C(Nc1ccccc1C(=O)NC(Cc1ccc(O)cc1)C(=O)O)c1cc2ccccc2[nH]1` (racemic), for which, in assay [1], the IC50 was 2070 nM.

The compound `NC(=O)C(Cc1ccccc1)NC(=O)c1ccccc1NC(=O)c1cc2ccccc2[nH]1` (racemic) had an IC50 in assay [1] of 8530 nM. The compound further displayed an Activity in assay [5] of less than 20%.

As for `O=C(Nc1ccccc1C(=O)NC(Cc1ccc(OCc2ccccc2)cc1)C(=O)O)c1cc2ccccc2[nH]1` (racemic), in assay [1], the IC50 is 1160 nM. Further, the Activity in assay [5] is less than 20%.

`CC(C)C(NC(=O)c1ccccc1NC(=O)c1cc2ccccc2[nH]1)C(=O)O` (racemic): the IC50 in assay [1] came out at 288 nM.

As for `CC(C)CC(NC(=O)c1ccccc1NC(=O)c1cc2ccccc2[nH]1)C(=O)O` (racemic), the inhibition in assay [4] is 100%. Moreover, in assay [1], the IC50 is 83 nM.

Compound `CSCCC(NC(=O)c1ccccc1NC(=O)c1cc2ccccc2n1C)C(=O)O` (racemic) displayed an IC50 in assay [1] of 92 nM. Further, the Activity in assay [5] was less than 20%.

`CCOC(=O)C(Cc1ccccc1)NC(=O)c1ccccc1NC(=O)c1cc2ccccc2[nH]1` (racemic): the Activity in assay [3] was less than 20%; in assay [6], 20%.

With `O=C(Nc1ccccc1C(=O)NC(CO)Cc1ccccc1)c1cc2ccccc2[nH]1` (racemic), the Activity in assay [6] turned out to be 32%.

As to `O=C(O)CC(NC(=O)c1ccccc1NC(=O)c1cc2ccccc2[nH]1)C(=O)O` (racemic), the Activity in assay [7] and in assay [8] was less than 20% each time.

For the compound `O=C(O)CCC(NC(=O)c1ccccc1NC(=O)c1cc2ccccc2[nH]1)C(=O)O` (racemic), the Activity in assay [7] and in assay [5] was less than 20% each time.
